Source: PubChem (several laboratories)
Runt-SMMHC FRET: Runt domain-CBFb-SMMHC interaction inhibition; Q01196+Q13951; Cerulean-Runt/Venus-CBFb-SMMHC FRET ratio 530/480, 1 h; inhibition, % at 20 µM; actives 0.74% (n = 220,000);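 active = mean inhibition across duplicate retests at 20 µM reaching about 50%, limit read from the data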;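 also: inhibitors lower the FRET ratio by blocking Runt binding to CBFb-SMMHC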
Target sequence (Q01196 whole entry, looked up, the tested form may be a part): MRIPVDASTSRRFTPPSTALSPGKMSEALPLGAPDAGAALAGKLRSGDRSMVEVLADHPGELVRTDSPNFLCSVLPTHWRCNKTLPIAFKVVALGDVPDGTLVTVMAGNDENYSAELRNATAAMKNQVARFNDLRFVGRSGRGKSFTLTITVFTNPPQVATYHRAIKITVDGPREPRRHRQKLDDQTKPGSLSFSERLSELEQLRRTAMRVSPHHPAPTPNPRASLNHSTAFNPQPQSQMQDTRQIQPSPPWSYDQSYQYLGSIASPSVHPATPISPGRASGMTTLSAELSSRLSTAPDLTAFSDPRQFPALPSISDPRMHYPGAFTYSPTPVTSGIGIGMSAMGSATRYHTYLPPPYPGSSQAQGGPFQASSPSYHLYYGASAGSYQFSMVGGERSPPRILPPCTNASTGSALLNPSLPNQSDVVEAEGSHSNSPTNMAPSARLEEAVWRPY
Target sequence (Q13951 whole entry, looked up, the tested form may be a part): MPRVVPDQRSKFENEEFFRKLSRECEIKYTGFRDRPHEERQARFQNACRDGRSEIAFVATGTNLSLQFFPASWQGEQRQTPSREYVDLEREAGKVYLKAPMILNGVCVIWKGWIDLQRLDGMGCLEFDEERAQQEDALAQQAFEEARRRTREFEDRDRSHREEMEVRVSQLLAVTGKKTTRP
Runt-CBFb FRET: blocks binding of human RUNX1 Runt domain to CBFb; AID 1496; Q01196+Q13951; inhibition, % at 20 µM; actives 0.46% (n = 220,000); Cerulean-Runt/Venus-CBFb FRET ratio 530/480, 1 h;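 active = inhibition over about 50% at 20 µM in the single-dose screen, limit read from the data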
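test system = Cerulean-Runt domain fusion protein, energy donor | probe or stimulus = Venus-CBFb binding partner, 100 nM | incubation = two 1 h room-temperature incubations shielded from light | detection = fluorescence energy transfer, 422 nm excitation, 530/480 nm emission | measure = loss of energy transfer signal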
RanGTP-Imp inh: inhibitors of RanGTP-importin-beta interaction, primary screen, biochemical, FRET, CFP-Ran, YFP-importin-beta, homogeneous; inhibition, % (no concentration beside the values); cell-free CFP-Ran/YFP-importin-beta FRET ratio; actives 1.1% (n = 300,000);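 active = more than half of the replicate wells show a fall in the fluorescence ratio signal beyond about 16%, limit read from the data, passing the limit was not always enough; inconclusive = exactly half of the replicate wells pass the set limit; inactive = fewer than half of replicates pass the limit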
Hck-Nef inh: human Hck-Nef kinase inhibition. P08631. Recombinant Hck-YEEI plus Nef, Z-Lyte FRET kinase assay. inhibition, % at 20 µM. actives 0.68% (n = 220,000);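 active = Hck-Nef kinase inhibition above about 50%, limit read from the data; inactive = inhibition below that limit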
Each line names hits and unclear results; the compound was inactive in the other large screens; ! = not confirmed by another sample. The list is not random: actives were taken first. Their share in the collection is about 1.9%.

CN1CCc2c(sc3c2C(=O)NC(c2ccco2)N3)C1 (stereo unspecified)	Runt-CBFb FRET 127, RanGTP-Imp inh 113
O=C1CC(=O)c2c1cccc2[N+](=O)[O-]	Hck-Nef inh 75 (no result: RanGTP-Imp inh)
CC(=O)NC(CCS(C)(=O)=O)C(=O)Nc1ccc(F)cc1Cl (stereo unspecified)	none
COc1ccc2cc(CN(Cc3ccco3)C(=S)NCC3CCCO3)c(=O)[nH]c2c1 (stereo unspecified)	none (no result: Runt-SMMHC FRET, Runt-CBFb FRET)
CCCSc1ccc(-c2nn(-c3ccccc3)cc2/C=C(/C#N)C(=O)N2CCOCC2)cc1	none
O=C(Oc1cccccc1=O)c1ccccc1	RanGTP-Imp inh 63
CCN(CC)S(=O)(=O)c1ccc(N2CCCC2)c(NC(=O)CC(C)(C)C)c1	none
O=C(O)c1cc(-c2ccco2)nn1-c1ccc(Cl)cc1	none
CN1CCc2c(sc3c2C(=O)NC(c2ccc(-c4ccc(Cl)cc4)o2)N3)C1 (stereo unspecified)	Runt-CBFb FRET 114, RanGTP-Imp inh 90
N#Cc1cc2cc3c(cc2nc1N1CCCCC1)OCCO3	Runt-SMMHC FRET 107, RanGTP-Imp inh 59
Cc1cccc(-n2c3nc(=O)[nH]c(=O)c-3cc3cc([N+](=O)[O-])ccc32)c1	Runt-SMMHC FRET 54.6
CC(=O)c1c(N2CCN(c3cccc(Cl)c3)CC2)nc(=S)n(-c2ccccc2)c1C	RanGTP-Imp inh 46.4
CC(=O)C1C(c2ccncc2)NC(=O)NC1(O)C(F)(F)F (stereo unspecified)	none
CCCn1nc(NC(=O)CC)c2cc3cccc(C)c3nc21	RanGTP-Imp inh 55 (no result: Runt-SMMHC FRET, Runt-CBFb FRET, Hck-Nef inh)
CCN1Cc2c(/C=C/c3ccccc3)nc3ccc(OC)cc3c2N(c2cccc(Cl)c2)C1	none
COc1ccc(Br)cc1C1NC(=O)c2c(sc3c2CCN(C)C3)N1 (stereo unspecified)	Runt-SMMHC FRET 65, Runt-CBFb FRET 113 (no result: RanGTP-Imp inh, Hck-Nef inh)
Cn1c(C(=O)NCc2ccccn2)cc2c(=O)n3ccccc3nc21	Runt-SMMHC FRET 97
CCN(CC)c1ccc(/C=N/NC(=O)c2cccc(S(=O)(=O)N3CCOCC3)c2)c(O)c1	Runt-SMMHC FRET 92
CN1CC=C2C(C#N)=C(N)C(C#N)(C#N)C(CCc3ccccc3)C2C1 (stereo unspecified)	Runt-SMMHC FRET 79, Runt-CBFb FRET 103
O=C(CN1CCOCC1)Nc1ccccc1Cl	none
N=c1oc2cc(O)ccc2cc1C(=O)Nc1ccccn1	Runt-SMMHC FRET 87, Hck-Nef inh 115 (no result: RanGTP-Imp inh)
CCC(=O)Nc1nn(C)c2nc3c(C)cccc3cc12	RanGTP-Imp inh 22
O=C(NCc1ccc2c(c1)OCO2)c1cc(-c2ccccc2)nn1CC1CC(c2cccnc2)=NO1 (stereo unspecified)	none (no result: Runt-SMMHC FRET, Runt-CBFb FRET, Hck-Nef inh)
CC(=O)N(CCCNC(=O)c1ccccc1)C(=O)c1ccccc1	none (no result: Runt-SMMHC FRET, Runt-CBFb FRET, Hck-Nef inh)
CN1CCc2c(sc3c2C(=O)NC(c2cn(Cc4ccccc4)c4ccccc24)N3)C1 (stereo unspecified)	Runt-SMMHC FRET 70, Runt-CBFb FRET 63, RanGTP-Imp inh 60
c1ccc(-c2nc(NCCCN3CCOCC3)c3ccccc3n2)cc1	none
CN(C)S(=O)(=O)c1ccc(-n2cccc2)cc1	none
CCOc1nc2cnccc2n(CC(=O)Nc2cccc(C)c2C)c1=O	none (no result: Runt-SMMHC FRET, Runt-CBFb FRET, Hck-Nef inh)
Oc1nc(Nc2ccccc2)sc1/C=C1\C=Nc2ccccc21	RanGTP-Imp inh 21
CCn1c2ccccc2c(=O)c2ccccc21	Runt-SMMHC FRET 91, RanGTP-Imp inh 145, Hck-Nef inh 142
O=C(CCN1C(=O)COc2ccccc21)NCc1cccs1	none
COC(=O)c1ccc(NC(=O)C(=O)N2CCN(C(=S)Nc3cccc(C)c3C)CC2)cc1	RanGTP-Imp inh inconclusive
COc1ccc(Cn2c(N)c(C#N)c3nc4ccccc4nc32)cc1	Runt-SMMHC FRET 93.9, Runt-CBFb FRET 79.7, RanGTP-Imp inh 33.3
Cc1c(Cc2ccccc2)c(=O)oc2cc(O)cc(O)c12	Runt-SMMHC FRET 63
CCn1nc(NC(=O)c2ccncc2)c2cc3cccc(C)c3nc21	RanGTP-Imp inh inconclusive
COc1ccc(CN(C)S(=O)(=O)c2nnc(NC(=O)c3cccc(F)c3)s2)cc1	none (no result: Runt-SMMHC FRET, Runt-CBFb FRET, Hck-Nef inh)
CC(=O)c1cccc(NC(=O)NC(C)c2ccc3c(c2)OCO3)c1 (stereo unspecified)	none (no result: Runt-SMMHC FRET, Runt-CBFb FRET, Hck-Nef inh)
CN1CCN(Cc2c(O)c(Cl)cc3c(-c4ccccc4)cc(=O)oc23)CC1	none
O=C1C=C(Nc2cccc(O)c2)CC(c2ccco2)C1 (stereo unspecified)	RanGTP-Imp inh 64
O=C(NC(=S)Nc1ccc2oc(=O)ccc2c1)c1cc2ccccc2o1	none
CCOC(=O)c1c(-c2cccs2)csc1NC(=O)C(C)(C)C	Runt-CBFb FRET 110
CCOC(=O)c1c(Nc2ccccc2)sc(/C=C2\C=Nc3ccccc32)c1O	RanGTP-Imp inh 43
C=CCn1c(O)c(C=Nc2ccccc2)sc1=S	none
Nc1c(C(=O)NCCN2CCOCC2)c2nc3ccccc3nc2n1CCc1ccccc1	Runt-CBFb FRET 73.7, RanGTP-Imp inh 85.1
N#Cc1c(Cc2cccc3ccccc23)nn(CCO)c1N	none (no result: Runt-SMMHC FRET, Runt-CBFb FRET, Hck-Nef inh)
CCN(C)c1ccc(/C=N\n2nnnc2N)cc1	Runt-SMMHC FRET 54, Hck-Nef inh 54
CC(C)CC1C(C#N)=C(N)SC(N)=C1C#N	RanGTP-Imp inh 41
O=C(Nc1nc2c(s1)CCCC2)c1cccc(S(=O)(=O)N2CCCc3ccccc32)c1	none
COc1ccc(/C=C(/C(=O)c2cccs2)N2C=CC=CC2=C(C#N)C#N)cc1	RanGTP-Imp inh 21.8
CN1CC=C2C(C#N)=C(N)C(C#N)(C#N)[C@H](c3cccc(Cl)c3)C2C1 (stereo partly specified)	Runt-SMMHC FRET 58, RanGTP-Imp inh 45
O=C(CC(=O)NCc1ccc(Cl)cc1)NCc1ccccc1	none (no result: Runt-SMMHC FRET, Runt-CBFb FRET, Hck-Nef inh)
CN1CCN(Cn2cc(/C=C/C(=O)c3ccccc3)c3ccccc32)CC1	RanGTP-Imp inh 67
Cc1nc(N2CCC(C)CC2)c2c(C)c(C(=O)Nc3cccc(C(F)(F)F)c3)sc2n1	none
CCOC(=O)C(C)c1c(C(=O)c2ccc(C)nc2)c2ccccc2n1C (stereo unspecified)	Runt-SMMHC FRET 52
CCc1cc2c(COC(=O)c3c(C)noc3C)cc(=O)oc2cc1O	Runt-SMMHC FRET 86, Runt-CBFb FRET 51, RanGTP-Imp inh 18
Cc1ccc(S(=O)(=O)[N-]c2nc3ccccc3nc2-n2cc[n+](Cc3ccccc3)c2)cc1	RanGTP-Imp inh 14
Cn1cnnc1SCC(=O)c1c[nH]c2ccccc12	RanGTP-Imp inh 31
CCNC(=O)/C(C#N)=C/c1c(N2CCN(c3ccc(OC)cc3)CC2)nc2c(C)cccn2c1=O	none (no result: Runt-SMMHC FRET, Runt-CBFb FRET, Hck-Nef inh)
O=S(=O)(c1ccc(N2CCC(c3ccc(Cl)cc3)=N2)cc1)N(CCO)CCO	Runt-SMMHC FRET 108, RanGTP-Imp inh inconclusive, Hck-Nef inh 82
COc1ccc2c(c1)c1ccc3c(c1n2C)C(=O)C=CC3=O	Runt-CBFb FRET 64 (no result: RanGTP-Imp inh)
COC(=O)C1=CN(Cc2cccs2)C=C(C(=O)OC)C1c1cccc(Cl)c1	Runt-SMMHC FRET 85, Hck-Nef inh 59
O=C(COc1ccccc1Cl)Nc1ccc2c(c1)C(=O)NC2=O	none (no result: Runt-SMMHC FRET, Runt-CBFb FRET, Hck-Nef inh)
N#Cc1cnn(-c2ccccc2)c1NC(=O)CN1CCN(c2ccccc2)CC1	none
CCOC(=O)/C(C#N)=C\C=C1C=CN(C)C=C1	RanGTP-Imp inh 51 (no result: Runt-CBFb FRET)
CCCN(CCC)CC(O)Cn1cc(/C=C/C(=O)c2ccccc2)c2ccccc21 (stereo unspecified)	RanGTP-Imp inh 29
CCOC(=O)c1c(C)[nH]c(C(=O)OCC(=O)NC2CCS(=O)(=O)C2)c1C (stereo unspecified)	none
CCOc1ccccc1N1CCN(CC(O)COC2CCCc3ccccc32)CC1 (stereo unspecified)	none (no result: Runt-SMMHC FRET, Runt-CBFb FRET, Hck-Nef inh)
